# Where “and” joins values, the source holds several entries; their conditions need not be identical. Equal entries are not always repeated.
# Columns and labels:
# [1] = Diuretic activity was determined expressed as Na+(sodium) excreted in milli equivalents was reported for a duration of 5 hours after administration of a dose of 25 mg/Kg; assay type: ADME, Urine; conditions: in vivo
# Outline: (§1)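 Male SH rats (Okamoto strain), 16 weeks old, dosed orally by gavage with compound dispersed in 3% starch in normal saline at 2 mL/kg. Oral normal saline load, then individual metabolism cages; 0-5 h urine collected, Na+ and K+ measured by flame photometry. Rats redosed at 24 h without the saline load. MABP and HR taken by femoral arterial puncture under local anesthetic 4 h after the second dose.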
# [2] = Diuretic activity was determined expressed as volume of urine excreted in mL was reported at a dose of 10 mg/Kg; assay type: ADME; conditions: in vivo; outline: as §1
# [3] = Diuretic activity was determined expressed as volume of urine excreted in mL was reported at a dose of 25 mg/Kg; assay type: ADME; conditions: in vivo; outline: as §1
# Rattus norvegicus [4] = assay: Diuretic activity was determined in SH rats expressed as K(+) (potassium) excreted in milli equivalents was reported for a duration of 5 hours after administration of a dose of 10 mg/Kg.; assay type: ADME, organism-based, Urine; conditions: in vivo; outline: as §1
# Rattus norvegicus [5] = assay: Diuretic activity was determined in SH rats expressed as K(+) (potassium) excreted in milli equivalents was reported for a duration of 5 hours after administration of a dose of 25 mg/Kg.; assay type: ADME, organism-based, Urine; conditions: in vivo; outline: as §1
# [6] = Diuretic activity was determined expressed as Na+(sodium) excreted in milli equivalents was reported for a duration of 5 hours after administration of a dose of 10 mg/Kg; assay type: ADME, Urine; conditions: in vivo; outline: as §1
# Rattus norvegicus [7] = assay: Antihypertensive activity determined as heart rate in SH rats, was reported at a dose of 10 mg/Kg; assay type: functional; outline: as §1
# Rattus norvegicus [8] = assay: Antihypertensive activity determined as heart rate in SH rats, was reported at a dose of 25 mg/Kg; assay type: functional; outline: as §1
# Rattus norvegicus [9] = assay: Antihypertensive activity in SH rats, and mean arterial blood pressure was reported at a dose of 10 mg/Kg; assay type: functional, Artery; outline: as §1
# Rattus norvegicus [10] = assay: Antihypertensive activity in SH rats, and mean arterial blood pressure was reported at a dose of 25 mg/Kg; assay type: functional, Artery; outline: as §1
# Rattus norvegicus [11] = assay: Diuretic activity was determined in SH rats expressed as K(+) (potassium) excreted in milli equivalents was reported for a duration of 5 hours after administration of a dose of 25 mg/Kg; assay type: ADME, organism-based, Urine; conditions: in vivo; outline: as §1
# Rattus norvegicus [12] = assay: […] activity expressed as K(+) (potassium) excreted in milli equivalents was reported for a duration of 5 hours after administration of a dose of 100 mg/Kg.; assay type: ADME, organism-based, Urine; conditions: in vivo; outline: as §1
# Rattus norvegicus [13] = assay: […] activity expressed as Na+(sodium) excreted in milli equivalents was reported for a duration of 5 hours after administration of a dose of 100 mg/Kg; assay type: ADME, organism-based, Urine; conditions: in vivo; outline: as §1
# Rattus norvegicus [14] = assay: Diuretic activity was determined expressed as volume of urine excreted in mL was reported at a dose of 100 mg/Kg; assay type: ADME, organism-based; conditions: in vivo; outline: as §1
# Canis familiaris [15] = assay: Antihypertensive activity in renal hypertensive dogs and fall in heart rate(HR) was reported at a time duration of 3 hour after peroral administration of 0.1 mg/kg; assay type: functional, Canis lupus familiaris; conditions: route oral
# Outline: (§2)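 Chronic phase two kidney-one clip Goldblatt renal hypertensive dogs from a standing colony, habituated to the procedure, dosed orally. Arterial blood pressure and heart rate taken by arterial puncture before dosing and repeated at 1, 3 and 5 h after dosing over a 6-h postdosing interval. Maximal falls in MABP and HR recorded.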
# Canis familiaris [16] = assay: Antihypertensive activity in renal hypertensive dogs and fall in heart rate(HR) was reported at a time duration of 3 hour after peroral administration of 0.2 mg/Kg.; assay type: functional, Canis lupus familiaris; outline: as §2
# Canis familiaris [17] = assay: Antihypertensive activity in renal hypertensive dogs and fall in heart rate(HR) was reported at a time duration of 3 hour after peroral administration of 0.3 mg/Kg.; assay type: functional, Canis lupus familiaris; outline: as §2
# Canis familiaris [18] = assay: Antihypertensive activity in renal hypertensive dogs and fall in heart rate(HR) was reported at a time duration of 3 hour after peroral administration of 1.0 mg/Kg.; assay type: functional, Canis lupus familiaris; outline: as §2
# Canis familiaris [19] = assay: Antihypertensive activity in renal hypertensive dogs and fall in heart rate(HR) was reported at a time duration of 5 hour after peroral administration of 0.1 mg/Kg; assay type: functional, Canis lupus familiaris; outline: as §2
# Canis familiaris [20] = assay: Antihypertensive activity in renal hypertensive dogs and fall in heart rate(HR) was reported at a time duration of 5 hour after peroral administration of 0.2 mg/Kg.; assay type: functional, Canis lupus familiaris; outline: as §2
# Canis familiaris [21] = assay: Antihypertensive activity in renal hypertensive dogs and fall in heart rate(HR) was reported at a time duration of 5 hour after peroral administration of 0.3 mg/Kg.; assay type: functional, Canis lupus familiaris; outline: as §2
# Canis familiaris [22] = assay: Antihypertensive activity in renal hypertensive dogs and fall in heart rate(HR) was reported at a time duration of 5 hour after peroral administration of 1.0 mg/Kg.; assay type: functional, Canis lupus familiaris; outline: as §2
# Canis familiaris [23] = assay: Antihypertensive activity in renal hypertensive dogs and maximal fall in mean arterial blood pressure (MABP) was reported at a time duration of 1 hour after peroral administration of 0.2 mg/Kg.; assay type: functional, Canis lupus familiaris, Artery; outline: as §2
# Canis familiaris [24] = assay: Antihypertensive activity in renal hypertensive dogs and maximal fall in mean arterial blood pressure (MABP) was reported at a time duration of 1 hour after peroral administration of 0.3 mg/Kg.; assay type: functional, Canis lupus familiaris, Artery; outline: as §2
# Canis familiaris [25] = assay: Antihypertensive activity in renal hypertensive dogs and maximal fall in mean arterial blood pressure (MABP) was reported at a time duration of 1 hour after peroral administration of 1.0 mg/Kg.; assay type: functional, Canis lupus familiaris, Artery; outline: as §2
# Canis familiaris [26] = assay: Antihypertensive activity in renal hypertensive dogs and maximal fall in mean arterial blood pressure (MABP) was reported at a time duration of 3 hour after peroral administration of 0.1 mg/Kg; assay type: functional, Canis lupus familiaris, Artery; outline: as §2
# Canis familiaris [27] = assay: Antihypertensive activity in renal hypertensive dogs and maximal fall in mean arterial blood pressure (MABP) was reported at a time duration of 3 hour after peroral administration of 0.2 mg/Kg.; assay type: functional, Canis lupus familiaris, Artery; outline: as §2
# Canis familiaris [28] = assay: Antihypertensive activity in renal hypertensive dogs and maximal fall in mean arterial blood pressure (MABP) was reported at a time duration of 3 hour after peroral administration of 0.3 mg/Kg.; assay type: functional, Canis lupus familiaris, Artery; outline: as §2
# Canis familiaris [29] = assay: Antihypertensive activity in renal hypertensive dogs and maximal fall in mean arterial blood pressure (MABP) was reported at a time duration of 5 hour after peroral administration of 0.2 mg/Kg.; assay type: functional, Canis lupus familiaris, Artery; outline: as §2
# Canis familiaris [30] = assay: Antihypertensive activity in renal hypertensive dogs and maximal fall in mean arterial blood pressure (MABP) was reported at a time duration of 5 hour after peroral administration of 0.3 mg/Kg; assay type: functional, Canis lupus familiaris, Artery
# Outline: (§3)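 Chronic-phase two kidney-one clip Goldblatt renal hypertensive dogs from a standing colony, habituated to the procedure. Mean arterial pressure and heart rate taken by direct arterial puncture before dosing and again 1, 3 and 5 h after oral dosing; maximal fall recorded over the 6-h postdosing interval.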
# Canis familiaris [31] = assay: Antihypertensive activity in renal hypertensive dogs and maximal fall in mean arterial blood pressure (MABP) was reported at a time duration of 5 hour after peroral administration of 1.0 mg/Kg.; assay type: functional, Canis lupus familiaris, Artery; outline: as §3
# Canis familiaris [32] = assay: Antihypertensive activity in renal hypertensive dogs and fall in heart rate(HR) was reported at a time duration of 0 hour after peroral administration of 0.1 mg/Kg.; assay type: functional, Canis lupus familiaris; outline: as §2
# Canis familiaris [33] = assay: Antihypertensive activity in renal hypertensive dogs and fall in heart rate(HR) was reported at a time duration of 0 hour after peroral administration of 0.2 mg/Kg.; assay type: functional, Canis lupus familiaris; outline: as §2
# Canis familiaris [34] = assay: Antihypertensive activity in renal hypertensive dogs and fall in heart rate(HR) was reported at a time duration of 0 hour after peroral administration of 1.0 mg/Kg.; assay type: functional, Canis lupus familiaris; outline: as §2
# Canis familiaris [35] = assay: Antihypertensive activity in renal hypertensive dogs and fall in heart rate(HR) was reported at a time duration of 1 hour after peroral administration of 0.1 mg/kg.; assay type: functional, Canis lupus familiaris; conditions: route oral; outline: as §2
# Canis familiaris [36] = assay: Antihypertensive activity in renal hypertensive dogs and fall in heart rate(HR) was reported at a time duration of 1 hour after peroral administration of 0.2 mg/kg.; assay type: functional, Canis lupus familiaris; conditions: route oral; outline: as §2
# Canis familiaris [37] = assay: Antihypertensive activity in renal hypertensive dogs and fall in heart rate(HR) was reported at a time duration of 1 hour after peroral administration of 0.3 mg/Kg.; assay type: functional, Canis lupus familiaris; outline: as §2
# Canis familiaris [38] = assay: Antihypertensive activity in renal hypertensive dogs and fall in heart rate(HR) was reported at a time duration of 1 hour after peroral administration of 1.0 mg/Kg.; assay type: functional, Canis lupus familiaris; outline: as §2
# Canis familiaris [39] = assay: Antihypertensive activity in renal hypertensive dogs and maximal fall in mean arterial blood pressure (MABP) was reported at a time duration of 0 hour after peroral administration of 0.1 mg/Kg; assay type: functional, Canis lupus familiaris, Artery; outline: as §2
# Canis familiaris [40] = assay: Antihypertensive activity in renal hypertensive dogs and maximal fall in mean arterial blood pressure (MABP) was reported at a time duration of 0 hour after peroral administration of 0.2 mg/Kg.; assay type: functional, Canis lupus familiaris, Artery; outline: as §2
# Canis familiaris [41] = assay: Antihypertensive activity in renal hypertensive dogs and maximal fall in mean arterial blood pressure (MABP) was reported at a time duration of 0 hour after peroral administration of 0.3 mg/Kg.; assay type: functional, Canis lupus familiaris, Artery; outline: as §2
# Canis familiaris [42] = assay: Antihypertensive activity in renal hypertensive dogs and maximal fall in mean arterial blood pressure (MABP) was reported at a time duration of 0 hour after peroral administration of 1.0 mg/Kg.; assay type: functional, Canis lupus familiaris, Artery; outline: as §2
# Canis familiaris [43] = assay: Antihypertensive activity in renal hypertensive dogs and maximal fall in mean arterial blood pressure (MABP) was reported at a time duration of 1 hour after peroral administration of 0.1 mg/Kg.; assay type: functional, Canis lupus familiaris, Artery; outline: as §2
# Rattus norvegicus [44] = assay: Antihypertensive activity determined as heart rate in SH rats, was reported at a dose of 100 mg/Kg; assay type: functional; outline: as §1
# Rattus norvegicus [45] = assay: Antihypertensive activity in SH rats, and mean arterial blood pressure was reported at a dose of 100 mg/Kg; assay type: functional, Artery; outline: as §1
# Canis familiaris [46] = assay: Antihypertensive activity in renal hypertensive dogs and fall in heart rate(HR) was reported at a time duration of 0 hour after peroral administration of 0.3 mg/kg.; assay type: functional, Canis lupus familiaris; conditions: route oral; outline: as §2
# Canis familiaris [47] = assay: Antihypertensive activity in renal hypertensive dogs and maximal fall in mean arterial blood pressure (MABP) was reported at a time duration of 3 hour after peroral administration of 1.0 mg/Kg.
structure (smiles),measurement,setting,value
COc1cc(N(C)C)ccc1CNc1cc(Cl)c(/N=C/N(C)C)c(Cl)c1,Diuretic activity,[1],2.16 m equiv
same,Diuretic activity,[2],14.8 mL
same,Diuretic activity,[3],22.5 mL
same,Diuretic activity,Rattus norvegicus [4],0.48 m equiv
same,Diuretic activity,Rattus norvegicus [5],0.75 m equiv
same,Diuretic activity,[6],1.29 m equiv
same,HR,Rattus norvegicus [7],450 beats min-1
same,HR,Rattus norvegicus [8],270 beats min-1
same,MABP,Rattus norvegicus [9],132 mmHg
same,MABP,Rattus norvegicus [10],114 mmHg
Cc1cc(N(C)C)ccc1CNc1cc(Cl)c(/N=C/N(C)C)c(Cl)c1,Diuretic activity,[1],2.59 m equiv
same,Diuretic activity,[3],25.5 mL
same,Diuretic activity,Rattus norvegicus [11],0.6 m equiv
same,HR,Rattus norvegicus [8],270 beats min-1
same,MABP,Rattus norvegicus [10],138 mmHg
CN(C)/C=N/c1c(Cl)cc(NCc2ccc(N(C)C)cc2Cl)cc1Cl,Diuretic activity,Rattus norvegicus [12],0.47 m equiv
same,Diuretic activity,Rattus norvegicus [13],1.89 m equiv
same,Diuretic activity,Rattus norvegicus [14],22.3 mL
same,HR,Canis familiaris [15],96 bpm
same,HR,Canis familiaris [16],58 bpm
same,HR,Canis familiaris [17],63 bpm
same,HR,Canis familiaris [18],47 bpm
same,HR,Canis familiaris [19],113 bpm
same,HR,Canis familiaris [20],65 bpm
same,HR,Canis familiaris [21],60 bpm
same,HR,Canis familiaris [22],66 bpm
same,MABP,Canis familiaris [23],123 mmHg
same,MABP,Canis familiaris [24],111 mmHg
same,MABP,Canis familiaris [25],108 mmHg
same,MABP,Canis familiaris [26],135 mmHg and 144 mmHg
same,MABP,Canis familiaris [27],129 mmHg
same,MABP,Canis familiaris [28],128 mmHg
same,MABP,Canis familiaris [29],147 mmHg
same,MABP,Canis familiaris [30],132 mmHg
same,MABP,Canis familiaris [31],128 mmHg
same,HR,Canis familiaris [32],120 bpm
same,HR,Canis familiaris [33],79 bpm
same,HR,Canis familiaris [34],110 bpm
same,HR,Canis familiaris [35],100 bpm
same,HR,Canis familiaris [36],56 bpm
same,HR,Canis familiaris [37],60 bpm
same,HR,Canis familiaris [38],60 bpm
same,MABP,Canis familiaris [39],146 mmHg
same,MABP,Canis familiaris [40],152 mmHg
same,MABP,Canis familiaris [41],148 mmHg
same,MABP,Canis familiaris [42],140 mmHg
same,MABP,Canis familiaris [43],126 mmHg
same,HR,Rattus norvegicus [44],310 beats min-1
same,MABP,Rattus norvegicus [45],116 mmHg
same,HR,Canis familiaris [46],94 bpm
same,MABP,Canis familiaris [47],114 mmHg

# — ChEMBL document CHEMBL1122545, “N2-(4-Substituted-2,6-dichlorophenyl)-N1,N1-dimethylformamidines as antihypertensive and diuretic agents” (J Med Chem, 1984)
